In the library only some 1.4% were active in any assay of this set; here they are far more common.
APOBEC3G inh: blocks human APOBEC3G single-stranded DNA deamination | 0.28% of 330,000 active | inhibition, % at 20 µM | Q9HC16 | recombinant A3G, ssDNA deamination FAM/TAMRA fluorescence;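 active = inhibition of at least 40% at 20 µM, with no more than 30% in the related APOBEC3A deaminase screen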;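 note: plate controls were DMSO wells with A3G for no effect and wells lacking A3G enzyme for full effect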
Target sequence (Q9HC16 whole entry, looked up): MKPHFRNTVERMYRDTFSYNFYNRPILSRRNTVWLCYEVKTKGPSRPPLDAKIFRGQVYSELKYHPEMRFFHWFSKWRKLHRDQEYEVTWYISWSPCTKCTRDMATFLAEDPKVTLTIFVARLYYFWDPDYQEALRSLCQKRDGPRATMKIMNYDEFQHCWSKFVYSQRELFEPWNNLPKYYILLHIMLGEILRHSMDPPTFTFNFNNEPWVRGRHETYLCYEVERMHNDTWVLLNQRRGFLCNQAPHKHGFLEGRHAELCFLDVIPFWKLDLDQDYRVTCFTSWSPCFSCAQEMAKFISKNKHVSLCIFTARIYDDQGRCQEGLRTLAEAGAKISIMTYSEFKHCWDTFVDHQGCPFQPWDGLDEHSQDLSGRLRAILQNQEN
PfG6PD inh: PfG6PD (Plasmodium falciparum) enzyme inhibition; PfGluPho enzyme, NADPH resazurin-diaphorase fluorescence; inhibition, % at 20 µM; 0.78% of 350,000 active;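 active = inhibition reaching at least a set limit at 20 µM in the primary screen, cut at about 59% in these data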;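 note: 0% = DMSO wells with substrate and 100% = DMSO wells lacking glucose-6-phosphate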
APOBEC3A inh: inhibitors of human APOBEC3A DNA deaminase | P31941 | recombinant A3A, FAM/TAMRA ssDNA deamination fluorescence | inhibition, % at 20 µM | AID 493011 | 0.41% of 330,000 active;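 active = at least 40% inhibition at 20 µM here, with at most 30% in a related deaminase screen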;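 note: plate controls were A3A with DMSO for no effect and wells lacking A3A enzyme for full effect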
Target sequence (P31941 whole entry, looked up): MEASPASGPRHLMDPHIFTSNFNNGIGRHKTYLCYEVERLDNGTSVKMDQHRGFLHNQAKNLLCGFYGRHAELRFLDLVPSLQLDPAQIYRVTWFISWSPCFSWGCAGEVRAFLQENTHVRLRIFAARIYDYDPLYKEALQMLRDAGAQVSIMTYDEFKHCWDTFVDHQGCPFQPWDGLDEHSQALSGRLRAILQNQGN
HKDC1 inhibitor: blocks human hexokinase HKDC1 activity; 0.16% of 340,000 active; inhibition, % at 20 µM; recombinant HKDC1, G6PDH/diaphorase resazurin coupled fluorescence; Q2TB90;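 active = inhibition above about 35% when tested at 20 µM, limit read from the data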;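 note: plate controls were DMSO wells with enzyme for no effect and DMSO wells lacking enzyme for full effect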
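Assay system: recombinant HKDC1 hexokinase; detection: coupled resazurin fluorescence, excitation 525 nm, emission 613 nm; benchmarks: DMSO-plus-enzyme-mix negative control, buffer-substituted positive control; compound dosing: single 20 µM dose; schedule: 90 min at room temperature in dark; also added: glucose plus 1 mM ATP as hexokinase substrates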
iPSC survival up: enhancers of human iPSC single-cell survival; hiPSC single-cell survival, ATPlite luminescence; 100% = ROCK inhibitor wells, 0% = DMSO; survival enhancement, % at 20 µM; 0.044% of 360,000 active; AID 602274; in the data active = survival enhancement above about 18%;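 note: cells exposed to compounds for 16 hours before the ATP read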
HKDC1 act conf2: HKDC1 (human) activation, single-dose confirmed; inhibition, % at 20 µM; shares compounds with HKDC1 inhibitor; 14% of 740 active; recombinant HKDC1, G6PDH/diaphorase resazurin fluorescence; hits give low values;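 active = inhibition at or below a set negative limit, negative inhibition meaning the enzyme was activated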
Starred values were filed as active, the others as inactive; nt = no result shown.

SMILES	APOBEC3G inh	PfG6PD inh	APOBEC3A inh	HKDC1 inhibitor	iPSC survival up	HKDC1 act conf2
CC1(C(=O)NC2CCN(Cc3ccccc3)CC2)CCN1Cc1ccc2ccccc2c1 (stereo not drawn)	nt	nt	nt	nt	2.4	nt
COc1ccc(C2=NN(c3ccccc3)C(c3cn(CCC(=O)O)nc3-c3ccccc3)C2)cc1 (stereo not drawn)	-6.4	-10.2	-1.7	-3.9	0.2	nt
Cc1cccc(N=C2NN=C(c3ccc4c(c3)OCCO4)CS2)c1	-3.6	12.3	-1.0	-61.7	-0.8	-19.5
COc1ccc2[nH]c3c4c(ccc3c2c1)C(=O)C=CC4=O	19.6	90.4*	1.0	51.1*	6.3	32.9
O=C(Nc1ccc(Cl)cc1)c1nc[nH]c1C(=O)N1CCN(c2ccccc2)CC1	-5.3	7.4	-0.3	-0.3	-0.1	nt
Cc1cc2nnc(SCC(=O)Nc3cc(S(=O)(=O)N4CCOCC4)ccc3Cl)n2c2ccccc12	-2.0	38.6	3.2	47.8*	0.3	37.4
Cn1nnnc1SCC(=O)Nc1ccc(Br)cc1Br	-5.2	-2.3	-0.5	-1.5	-0.2	nt
CCOC(=O)C1(C)CCCN(C(=O)c2cc(C#N)cs2)C1 (stereo not drawn)	nt	nt	nt	nt	-1.6	nt
CCc1nn2c(=O)cc(COc3ccc(/C=C4\C(=N)N5N=C(C)SC5=NC4=O)cc3)nc2s1	8.8	-24.5	8.4	58.2*	2.5	-27.1
O=C(CNC(=O)c1cccc(F)c1)N/N=C/c1ccc(O)c([N+](=O)[O-])c1	-5.0	-6.2	1.4	9.7	0.5	nt
Cc1cc(C)c(S(=O)(=O)/N=C2\C=C(Nc3ccc(C(=O)O)cc3)C(=O)c3ccccc32)c(C)c1	-0.4	56.7	11.1	40.7*	-0.6	39.5
Cc1cc(C)n(-c2ccc(NC(=O)C3CCN(Cc4cc(C)c(C)o4)CC3)cc2)n1	-0.7	-0.1	-1.0	41.0*	-0.3	-23.3
CC(NC(=O)c1ccco1)C(=O)NC(C)c1cc(F)c(Cl)cc1Cl (stereo not drawn)	-6.0	-9.5	-3.3	1.7	-0.5	nt
CCCC(=O)N1CCCC1(C)C(=O)Nc1ccc(-n2cccc2)cc1 (stereo not drawn)	nt	nt	nt	nt	-0.5	nt
Cc1c(/C=C/C(=O)c2ccccc2)cnn1C	0.3	9.4	3.8	0.1	-4.2	nt
CCN(C(=O)COC(=O)c1ccc(=O)n(Cc2ccccc2)n1)C1CCS(=O)(=O)C1 (stereo not drawn)	-5.3	-16.9	4.1	-9.0	-0.2	nt
Cc1ccc2c(c1C)-c1c(ccc(C)c1C)C(=O)C2=O	nt	40.0	nt	38.0*	-1.8	11.6
Cc1ccc(S(=O)(=O)N2CCC(C(=O)C3C(=O)CC(C)(C)CC3=O)CC2)cc1	-2.8	-2.9	-1.4	-10.0	0.3	nt
COCCCn1c(=N)c(C(N)=S)cc2c(=O)n3cccc(C)c3nc21	14.0	40.1	14.4	-2.9	0.3	nt
C[C@H](CO)N1C[C@H](C)[C@@H](CN(C)S(=O)(=O)c2cn(C)cn2)OCc2cnnn2CCCC1=O	nt	0.3	nt	nt	-1.2	nt
Cc1cc(C)n(CCC(=O)N/N=C/c2ccc(O)cc2O)n1	-6.7	-18.0	-3.7	-42.3	-1.6	-36.0
Cc1ccc(NC(=O)CN2C(=O)S/C(=C\c3cccn3-c3cccc(C(=O)O)c3)C2=O)c(C)c1	14.8	-40.1	25.8	32.5	10.4	-23.0
CCOC(=O)c1ccc(NC(=O)CSc2n[nH]c(-c3ccncc3)n2)cc1	5.3	22.7	34.1	39.6*	-2.9	50.3
CC(=O)N1CCN(C(=S)c2cccc([N+](=O)[O-])c2)CC1	-8.9	5.0	-6.1	-4.6	2.0	nt
O=c1nccc(Nc2ccccc2)[nH]1	-4.4	-2.4	-0.2	-3.5	-0.5	nt
SMILES	APOBEC3G inh	PfG6PD inh	APOBEC3A inh	HKDC1 inhibitor	iPSC survival up	HKDC1 act conf2
CCN1/C(=c2/s/c(=C3/C(=O)N(c4ccccc4)N=C3C)n(CC)c2=O)C=Cc2ccccc21	-1.4	-7.4	-3.8	-5.2	0.6	nt
COc1cccc(/C=N/NC(=O)CNC(=O)c2ccncc2)c1O	-4.0	-52.0	-5.5	-12.4	0.1	nt
CCCc1nc2oc3c(NCC4CCCO4)ncnc3c2c2c1COC(C)(C)C2 (stereo not drawn)	-4.4	41.7	-2.9	35.4*	2.7	28.9
O=C(Cc1cccs1)NCc1ccco1	-5.3	14.5	-0.3	-3.5	-0.9	nt
C=CCOc1ccc(C=NNc2ccc(S(=O)(=O)Nc3ccccc3C(=O)O)cc2[N+](=O)[O-])cc1OC	-0.5	-23.8	-0.6	51.5*	0.1	-3.9
Cn1nccc1C(=O)N1CCN(c2cccc(Cl)c2)CC1	2.7	13.9	-7.8	38.7*	-0.1	-28.9
COc1ccc(NC(=S)Nc2ccc3nc(C)c(C)nc3c2)cc1	4.9	12.2	1.6	3.6	-2.7	nt
O=C1C=C(N2CCCCC2)c2ccccc2C1=O	1.0	47.5	-4.1	80.6*	-0.3	86.1
CCOC(=O)[C@]12CCC=C1N(Cc1ccco1)C(=O)[C@H](CC(=O)NCC1CCCCC1)C2	nt	nt	nt	nt	0.0	nt
Cn1ncc(Br)c1C(=O)N/N=C/c1ccc(OS(=O)(=O)c2ccccc2)cc1	-2.3	13.3	-2.3	1.1	-3.9	nt
O=C(CNC(=O)c1ccncc1)N/N=C/c1ccc(O)cc1O	15.4	-13.4	-4.6	-40.6	-0.4	-25.1
CC(=O)Nc1ccc2c(O)cc(S(=O)(=O)O)cc2c1	nt	26.5	nt	9.6	-3.9	nt
CC1=NNC(=O)/C1=C\c1cn(-c2ccccc2)nc1-c1ccc(Cl)cc1	-8.0	-2.4	-0.8	37.2*	11.9	1.8
CCOC(=O)c1nc(N/N=C/c2ccccc2)sc1Br	-7.3	-8.6	-4.5	-0.6	-0.6	nt
COc1cc(CNc2ccc(O)cc2)cc(Br)c1OCc1ccccc1	0.6	57.3	1.2	2.4	-0.6	nt
O=C(NCCc1ccccc1)C(c1cccs1)N(C(=O)CCl)c1ccc(Cl)cc1 (stereo not drawn)	1.0	-0.8	6.8	37.0*	-1.5	23.0
O=S(=O)(Nc1ccc(O)c2ccccc12)c1cccs1	-9.8	35.8	-3.4	51.0*	-0.6	30.6
COc1ccc2c(c1)C(=NNC(=O)c1ccccn1)c1cc(OC)ccc1-2	-5.3	16.5	-0.2	42.4*	1.7	-13.5
O=C(CCl)N1c2ccccc2Sc2c1ccc1ccccc21	nt	22.6	nt	44.2*	-0.7	4.8
O=C1NN(c2ccc(F)c(Cl)c2)C(=O)/C1=C\c1cccc(OC(=O)c2cccs2)c1	-5.3	-0.4	-1.5	43.7*	-0.6	27.0
O=S(=O)(O)c1cc(O)c2ccc(Nc3ccccc3)cc2c1	nt	15.3	nt	49.9*	-4.1	15.8
Cc1ccc(S(=O)(=O)N2CCOCC2)cc1NC(=O)CN1CCN(C)CC1	-5.4	3.4	-2.3	-4.0	-0.5	nt
CCN(CC)C(=O)COc1ccc(/C=C(\C#N)S(=O)(=O)c2ccccc2)cc1OC	-4.6	8.6	-3.2	3.7	-0.3	nt
Nc1nc(SCc2ccccn2)c2ncn(C3OC(CO)C(O)C3O)c2n1 (stereo not drawn)	nt	17.0	nt	3.0	-0.4	nt
N=c1c(C(=O)NC2CCCC2)cc2c(=O)n3ccccc3nc2n1C1CCCC1	-7.8	21.5	0.1	3.8	-2.1	nt
O=C(CSc1ncccn1)N1CCN(C(=O)CSc2ncccn2)CC1	-4.1	-4.6	-3.0	-6.1	-0.5	nt
